Assay results reported in ChEMBL document CHEMBL2331548, “Identification of N-acyl 4-(3-pyridonyl)phenylalanine derivatives and their orally active prodrug esters as dual acting α4β1 and α4β7 receptor antagonists” (Bioorg Med Chem Lett, 2013).
Converted amounts (≈) assume the structure as drawn. One block for each compound: values may come before it. The source made the active and inactive calls. The calls are words filed in the database; no cut-off is given here.

Columns and labels:
[1] = Solubility in water; type: physicochemical
[2] = Oral bioavailability in dog; type: ADME, organism-based, Canis lupus familiaris; settings: in vivo
[3] = Oral bioavailability in rat; type: ADME, organism-based; settings: in vivo
hERG (KCNH2) = hERG (KCNH2) (Homo sapiens, UniProt Q12809); assay: Inhibition of human ERG
Sequence of hERG (KCNH2) (Q12809 whole entry): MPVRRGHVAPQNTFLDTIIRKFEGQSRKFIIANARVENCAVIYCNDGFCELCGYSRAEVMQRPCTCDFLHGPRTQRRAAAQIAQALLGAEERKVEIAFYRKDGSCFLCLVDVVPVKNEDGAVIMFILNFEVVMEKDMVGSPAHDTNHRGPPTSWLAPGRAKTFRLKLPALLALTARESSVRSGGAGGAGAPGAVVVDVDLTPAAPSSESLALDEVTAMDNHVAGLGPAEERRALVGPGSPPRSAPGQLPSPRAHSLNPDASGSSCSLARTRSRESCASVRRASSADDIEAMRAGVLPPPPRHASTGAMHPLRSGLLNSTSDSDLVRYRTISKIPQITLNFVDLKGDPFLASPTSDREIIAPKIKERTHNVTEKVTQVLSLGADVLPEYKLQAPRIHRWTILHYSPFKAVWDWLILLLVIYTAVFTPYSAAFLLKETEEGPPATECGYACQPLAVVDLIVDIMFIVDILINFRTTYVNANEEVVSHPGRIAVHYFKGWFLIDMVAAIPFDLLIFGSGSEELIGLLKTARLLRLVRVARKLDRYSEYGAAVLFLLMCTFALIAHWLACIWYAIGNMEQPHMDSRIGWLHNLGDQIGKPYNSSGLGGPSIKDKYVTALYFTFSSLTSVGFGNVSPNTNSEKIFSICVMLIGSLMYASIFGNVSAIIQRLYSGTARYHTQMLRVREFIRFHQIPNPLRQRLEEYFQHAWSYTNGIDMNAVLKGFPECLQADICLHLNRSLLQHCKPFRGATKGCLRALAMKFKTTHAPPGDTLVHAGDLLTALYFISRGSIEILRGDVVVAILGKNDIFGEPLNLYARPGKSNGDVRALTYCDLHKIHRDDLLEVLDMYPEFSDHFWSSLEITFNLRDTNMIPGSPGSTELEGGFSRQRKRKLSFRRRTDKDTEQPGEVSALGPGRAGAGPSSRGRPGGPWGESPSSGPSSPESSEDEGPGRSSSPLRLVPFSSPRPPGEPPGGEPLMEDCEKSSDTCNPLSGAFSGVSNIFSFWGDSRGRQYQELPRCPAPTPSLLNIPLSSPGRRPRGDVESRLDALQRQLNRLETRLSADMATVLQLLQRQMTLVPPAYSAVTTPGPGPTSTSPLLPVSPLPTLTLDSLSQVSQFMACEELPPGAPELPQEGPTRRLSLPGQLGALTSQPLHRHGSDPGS

[4] = Stability in simulated intestinal fluid at pH 7.5 assessed as half life; type: physicochemical; settings: simulated gi fluid
[5] = Solubility in simulated gastric fluid at pH 2.0; type: physicochemical
[6] = Apparent permeability across human Caco2 cells; type: ADME, cell-based; settings: Caco-2
[7] = Solubility in simulated intestinal fluid at pH 7.5; type: physicochemical
Liver microsomes [8] = assay: Stability in human liver microsomes assessed as prodrug hydrolysis; type: ADME, Microsome
Procedure, shortened: (§1)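 Ester prodrug incubated in liver microsomal preparations from mouse, rat, dog, monkey and human; percent of ester remaining followed at 0, 10, 30 and 90 min. A buffer-only incubation without microsomes served as control.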

Liver [9] = assay: Stability in dog liver microsomes assessed as prodrug hydrolysis; type: ADME, Canis lupus familiaris, Microsome; procedure, shortened: as §1
Liver microsomes [10] = assay: Stability in rat liver microsomes assessed as prodrug hydrolysis; type: ADME, Microsome; procedure, shortened: as §1
[11] = Stability in monkey liver microsomes assessed as prodrug hydrolysis; type: ADME, Macaca mulatta, Microsome; settings: rhesus monkey; procedure, shortened: as §1
Liver [12] = assay: Stability in mouse liver microsomes assessed as prodrug hydrolysis; type: ADME, Microsome; procedure, shortened: as §1
Plasma = assay: Stability in dog plasma assessed as unchanged prodrug level on days 1 and 6; type: ADME, cell-free, Canis lupus familiaris
Procedure, shortened: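 Unchanged prodrug measured in dog plasma on days 1 and 6 of subchronic safety studies after dosing with the ester prodrug.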

Cynomolgus monkey [13] = assay: Antiinflammatory activity in cynomolgus monkey challenged with aerosolized Ascaris suum extract assessed as reduction in total leukocytes influx into lungs at 10 and 30 mg/kg, po administered 2 hrs before antigen challenge measured 24 hrs after antigen challenge; type: functional, organism-based; design: dose 30 mg/kg; settings: Macaca fascicularis
Procedure, shortened: (§2)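 Cynomolgus monkeys (atopic) dosed orally at 10 or 30 mg/kg, or vehicle, then challenged 2 h later with aerosolized Ascaris suum extract. Bronchiolar lavage fluid collected 24 h post-challenge and inflammatory cells counted by type (macrophages, neutrophils, eosinophils, lymphocytes, total) as cells ×10^4/mL.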

Cynomolgus monkey [14] = assay: Antiinflammatory activity in cynomolgus monkey challenged with aerosolized Ascaris suum extract assessed as reduction in neutrophils influx into lungs at 10 and 30 mg/kg, po administered 2 hrs before antigen challenge measured 24 hrs after antigen challenge; type: functional, organism-based; design: dose 30 mg/kg; settings: Macaca fascicularis; procedure, shortened: as §2
Cynomolgus monkey [15] = assay: Antiinflammatory activity in cynomolgus monkey challenged with aerosolized Ascaris suum extract assessed as reduction in lymphocytes influx into lungs at 10 and 30 mg/kg, po administered 2 hrs before antigen challenge measured 24 hrs after antigen challenge; type: functional, organism-based; design: dose 30 mg/kg; settings: Macaca fascicularis; procedure, shortened: as §2
Cynomolgus monkey [16] = assay: Antiinflammatory activity in cynomolgus monkey challenged with aerosolized Ascaris suum extract assessed as reduction in eosinophils influx into lungs at 10 and 30 mg/kg, po administered 2 hrs before antigen challenge measured 24 hrs after antigen challenge; type: functional, organism-based; design: dose 30 mg/kg; settings: Macaca fascicularis; procedure, shortened: as §2
Canis familiaris [17] = assay: Cmax in dog at 50 mg/kg, po; type: ADME, organism-based, Canis lupus familiaris; design: dose 50 mg/kg, route oral; settings: in vivo
Procedure, shortened: (§3)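 Ester prodrug given orally (rat and dog 50 mg/kg, monkey 30 mg/kg). Plasma exposure measured as the parent acid, reported as AUC and Cmax; bioavailability (F%) calculated for the acid.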

[18] = Oral bioavailability in dog at 50 mg/kg; type: ADME, organism-based, Canis lupus familiaris; settings: in vivo; procedure, shortened: as §3
Canis familiaris [19] = assay: AUC in dog assessed as (2S)-2-(2,6-dichlorobenzamido)-3-(4-(2-hydroxy-1,6-dimethyl-4-(trifluoromethyl)-1,2-dihydropyridin-3-yl)phenyl)propanoic acid level at 50 mg/kg, po; type: ADME, organism-based, Canis lupus familiaris, Plasma; design: dose 50 mg/kg, route oral; settings: in vivo; procedure, shortened: as §3
[20] = Oral bioavailability in rat at 50 mg/kg; type: ADME, organism-based; settings: in vivo; procedure, shortened: as §3
Rattus norvegicus [21] = assay: Cmax in rat at 50 mg/kg, po; type: ADME, organism-based; design: dose 50 mg/kg, route oral; settings: in vivo; procedure, shortened: as §3
Rattus norvegicus [22] = assay: AUC in rat assessed as (2S)-2-(2,6-dichlorobenzamido)-3-(4-(2-hydroxy-1,6-dimethyl-4-(trifluoromethyl)-1,2-dihydropyridin-3-yl)phenyl)propanoic acid level at 50 mg/kg, po; type: ADME, organism-based, Plasma; design: dose 50 mg/kg, route oral; settings: in vivo; procedure, shortened: as §3
Macaca fascicularis [23] = assay: Oral bioavailability in monkey at 30 mg/kg; settings: cynomolgus monkey, in vivo
Macaca fascicularis [24] = assay: AUC in monkey assessed as (2S)-2-(2,6-dichlorobenzamido)-3-(4-(2-hydroxy-1,6-dimethyl-4-(trifluoromethyl)-1,2-dihydropyridin-3-yl)phenyl)propanoic acid level at 30 mg/kg, po; settings: cynomolgus monkey, in vivo
[25] = Stability in plasma (unknown origin) assessed as unchanged prodrug level; type: ADME, cell-free
[26] = simulated gastric fluid, read-out: solubility

solubility [1]: 6 µg/mL (≈ 10.8 µM)
bioavailability [2]: 2%
bioavailability [3]: 18%
Stability [4]: Stable
solubility ([5]; simulated gi fluid, BLD = below limit of detection): BLD
Papp [6]: 27.1 ×10⁻⁶ cm/s
Compound: CCOC(=O)[C@H](Cc1ccc(-c2c(C(F)(F)F)cc(C)n(C)c2=O)cc1)NC(=O)c1c(Cl)cccc1Cl
IC20 (hERG (KCNH2)): 2700 nM

bioavailability [3]: 17%
Stability [4]: Stable
solubility [7]: 4 µg/mL (≈ 6.52 µM)
Papp [6]: 27.5 ×10⁻⁶ cm/s
Compound: CC(=O)OC(C)OC(=O)[C@H](Cc1ccc(-c2c(C(F)(F)F)cc(C)n(C)c2=O)cc1)NC(=O)c1c(Cl)cccc1Cl (stereo partly specified)

Stability (Liver microsomes [8]): Stable
Stability (Liver [9]): Stable
Stability (Liver microsomes [10]): Unstable
Stability [11]: Unstable
Stability (Liver [12]): Unstable
Stability (Plasma): 10%
Cmax (Canis familiaris [17]): 2400 ng/mL
bioavailability [18]: 13%
AUC (Canis familiaris [19]): 6420 ng·h/mL
bioavailability [20]: 11%
Cmax (Rattus norvegicus [21]): 2500 ng/mL
AUC (Rattus norvegicus [22]): 6100 ng·h/mL
bioavailability [3]: 11%
Stability [4]: Stable
solubility [5, 26]: 3900 µg/mL (≈ 5960 µM)
solubility [7]: 330 µg/mL (≈ 504 µM)
Papp [6]: 16.5 ×10⁻⁶ cm/s
bioavailability (Macaca fascicularis [23]): 46%
AUC (Macaca fascicularis [24]): 30150 ng·h/mL
Compound: Cc1cc(C(F)(F)F)c(-c2ccc(C[C@H](NC(=O)c3c(Cl)cccc3Cl)C(=O)OCCCN3CCOCC3)cc2)c(=O)n1C
Activity (Cynomolgus monkey [13]): Active
Activity (Cynomolgus monkey [14]): Active
Activity (Cynomolgus monkey [15]): Active
Activity (Cynomolgus monkey [16]): Active
IC20 (hERG (KCNH2)): 2900 nM

Stability [25]: Stable
bioavailability [3]: 6%
Stability [4]: Stable
solubility [5, 26]: 190 µg/mL (≈ 316 µM)
solubility [7]: 140 µg/mL (≈ 233 µM)
Papp [6]: 1.8 ×10⁻⁶ cm/s
Compound: Cc1cc(C(F)(F)F)c(-c2ccc(C[C@H](NC(=O)c3c(Cl)cccc3Cl)C(=O)OCC(O)CO)cc2)c(=O)n1C (stereo partly specified)
